# ChEMBL document CHEMBL1139866, “Synthesis and antimalarial property of orally active phenoxazinium salts” (J Med Chem, 2007)
# Values joined by “and” are separate entries in the source; they are usually repeats but may differ in a detail not shown here. Identical values can stand only once.
# Columns and labels:
# Mus musculus [1] = experiment: Effect on survival of Plasmodium berghei NK65 infected ICR mice (Mus musculus) assessed as mean survival days at 12 times of 30 mg/kg/8hrs, oral
# [2] = Ratio of EC50 for rat L6 cells to EC50 for Plasmodium falciparum K1; assay type: functional
# Outline: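 Selectivity index is the EC50 against rat skeletal myoblast L-6 cells divided by the in vitro EC50 against chloroquine-resistant P. falciparum K1, which was assayed by the Desjardins method.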
# [3] = Oral bioavailability in Wistar rat at 10 mg/kg, po; assay type: ADME, organism-based; conditions: in vivo
# Outline: (§1)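 Preliminary pharmacokinetics in Wistar rats given 10 mg kg^-1 as a saline solution, either intravenously or orally. Values are the average of three animals. Half-life is determined for each route, and oral bioavailability is obtained by comparing the oral and intravenous routes.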
# Plasmodium berghei [4] = experiment: Antimalarial activity against Plasmodium berghei NK65 infected ICR mice (Mus musculus) as reduced parasitaemia after 2.5 mg/kg intraperitoneal dose on day 4; assay type: functional; design: scale not given: the % may be the effect or the level left
# Outline: (§2)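 Peters' four-day suppressive test with P. berghei NK-65 (drug-sensitive) in groups of five ICR mice, dosed intraperitoneally once daily for 4 days. Parasitemia on day 4 is compared with untreated infected controls to give % suppression. Survival is followed after treatment as mean survival days, observed up to day 30.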
# Plasmodium berghei [5] = experiment: Antimalarial activity against Plasmodium berghei NK65 infected ICR mice (Mus musculus) as reduced parasitaemia after 12 doses of 15 mg/kg/8hrs; assay type: functional; design: scale not given: the % may be the effect or the level left
# Outline: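 Oral four-day suppressive test against P. berghei NK-65 in five ICR mice, using short-span dosing every 8 h for 12 doses in total. % parasitemia suppression on day 4 is calculated against untreated infected controls, and mean survival days and mice alive on day 30 are recorded.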
# Plasmodium berghei [6] = experiment: Antimalarial activity against Plasmodium berghei NK65 infected ICR mice (Mus musculus) as reduced parasitaemia on day 4 after 1 day at 100 mg/kg/day oral dose; design: scale not given: the % may be the effect or the level left
# Mus musculus [7] = experiment: Effect on survival of Plasmodium berghei NK65 infected ICR mice (Mus musculus) assessed as mean survival days at 12 times of 15 mg/kg/8hrs, oral
# [8] = Half life in Wistar rat at 10 mg/kg, iv; assay type: ADME, organism-based; design: dose 10 mg/kg, route intravenous; conditions: in vivo
# Outline: as §1
# Mus musculus [9] = experiment: Effect on survival of Plasmodium berghei NK65 infected ICR mice (Mus musculus) assessed as mean survival days at 90 mg/kg/day, oral after 4 days
# Plasmodium berghei [10] = experiment: Antimalarial activity against Plasmodium berghei NK65 infected ICR mice (Mus musculus) as reduced parasitaemia at 100 mg/kg/day oral dose after 4 days; design: scale not given: the % may be the effect or the level left
# Plasmodium falciparum = experiment: Antimalarial activity against chloroquine-resistant Plasmodium falciparum K1 after 48 hrs; assay type: functional, organism-based
# Plasmodium berghei [11] = experiment: Antimalarial activity against Plasmodium berghei NK65 infected ICR mice (Mus musculus) as reduced parasitaemia at 5 mg/kg intraperitoneal dose on day 4; assay type: functional; design: scale not given: the % may be the effect or the level left
# Outline: as §2
# Mus musculus [12] = experiment: Effect on survival of Plasmodium berghei NK65 infected ICR mice (Mus musculus) assessed as mean survival days at 25 mg/kg/day, oral after 4 days
# Rattus norvegicus [13] = experiment: AUC (0-480 mins) in Wistar rat at 10 mg/kg, po; assay type: ADME, organism-based, Plasma; design: time < 8 hr, dose 10 mg/kg, route oral; conditions: in vivo, 8 h
# Outline: as §1
# Rattus norvegicus [14] = experiment: AUC (0-480 mins) in Wistar rat at 10 mg/kg, iv; assay type: ADME, organism-based, Plasma; design: time < 8 hr, dose 10 mg/kg, route intravenous; conditions: in vivo, 8 h
# Outline: as §1
# Plasmodium berghei [15] = experiment: Antimalarial activity against Plasmodium berghei NK65 infected ICR mice (Mus musculus) as reduced parasitaemia at 50 mg/kg/day oral dose after 4 days; design: scale not given: the % may be the effect or the level left
# Plasmodium berghei [16] = experiment: Antimalarial activity against Plasmodium berghei NK65 infected ICR mice (Mus musculus) as reduced parasitaemia after 20 mg/kg intraperitoneal dose on day 4; assay type: functional; design: scale not given: the % may be the effect or the level left
# Outline: as §2
# Mus musculus [17] = experiment: Effect on survival of Plasmodium berghei NK65 infected ICR mice (Mus musculus) assessed as mean survival days at 100 mg/kg/day, oral after 4 days
# Mus musculus [18] = experiment: Effect on survival of Plasmodium berghei NK65 infected ICR mice (Mus musculus) assessed as mean survival days at 100 mg/kg/day, oral after 1 day
# Plasmodium berghei [19] = experiment: Antimalarial activity against Plasmodium berghei NK65 infected ICR mice (Mus musculus) as reduced parasitaemia on 10 mg/kg intraperitoneal dose on day 4; design: scale not given: the % may be the effect or the level left
# Mus musculus [20] = experiment: Effect on survival of Plasmodium berghei NK65 infected ICR mice (Mus musculus) assessed as mean survival days at 20 mg/kg, intraperitoneal after 4 days; assay type: functional
# Outline: (§3)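 Peters' four-day suppressive test in groups of five ICR mice infected with drug-sensitive P. berghei NK-65. Compound given ip once daily for 4 days. Day-4 parasitemia compared with untreated controls to give % suppression. Mice observed after the end of treatment to record mean survival days and the number alive on day 30.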
# Plasmodium berghei [21] = experiment: Antimalarial activity against Plasmodium berghei NK65 infected ICR mice (Mus musculus) as reduced parasitaemia on 25 mg/kg/day oral dose after 4 days; design: scale not given: the % may be the effect or the level left
# [22] = Half life in Wistar rat at 10 mg/kg, po; assay type: ADME, organism-based; design: dose 10 mg/kg, route oral; conditions: in vivo
# Outline: as §1
# Mus musculus [23] = experiment: Effect on survival of Plasmodium berghei NK65 infected ICR mice (Mus musculus) assessed as mean survival days at 50 mg/kg/day, oral after 4 days
# Plasmodium berghei [24] = experiment: Antimalarial activity against Plasmodium berghei NK65 infected ICR mice (Mus musculus) as reduced parasitaemia at 90 mg/kg/day oral dose after 4 days; design: scale not given: the % may be the effect or the level left
# Mus musculus [25] = experiment: Effect on survival of Plasmodium berghei NK65 infected ICR mice (Mus musculus) assessed as mean survival days at 10 mg/kg, intraperitoneal after 4 days; assay type: functional
# Outline: as §3
# Plasmodium berghei [26] = experiment: Antimalarial activity against Plasmodium berghei NK65 infected ICR mice (Mus musculus) as reduced parasitaemia after 12 oral doses of 30 mg/kg/8hrs; design: scale not given: the % may be the effect or the level left
# Mus musculus [27] = experiment: Effect on survival of Plasmodium berghei NK65 infected ICR mice (Mus musculus) assessed as mean survival days at 5 mg/kg, intraperitoneal after 4 days; assay type: functional
# Outline: as §3
# Plasmodium berghei [28] = experiment: Antimalarial activity against Plasmodium berghei NK65 infected ICR mice (Mus musculus) as reduced parasitaemia at 30 mg/kg intraperitoneal dose on day 4; assay type: functional; design: scale not given: the % may be the effect or the level left
# Outline: as §3
# Mus musculus [29] = experiment: Effect on survival of Plasmodium berghei NK65 infected ICR mice (Mus musculus) assessed as mean survival days at 30 mg/kg, intraperitoneal after 4 days; assay type: functional
# Outline: as §3
# [30] = Plasmodium falciparum, K1, 48 h
SMILES,Ratio [2],Activity (Plasmodium berghei [10]),EC50 (Plasmodium falciparum; [30]),Activity (Plasmodium berghei [16]),Mean survival days (Mus musculus [17]),Activity (Plasmodium berghei [19]),Mean survival days (Mus musculus [20]),Mean survival days (Mus musculus [25]),Activity (Plasmodium berghei [11]),Mean survival days (Mus musculus [27]),other results
CCN(CC)c1ccc2nc3ccc(N(CC)CC)cc3[o+]c2c1.[Cl-],830 and 2400,100%,4.7 nM,95.8%,>28 days,80.4%,>14 days,>11 days,–,–,Mean survival days (Mus musculus [1]): >13 days; bioavailability [3]: 96.3%; Activity (Plasmodium berghei [4]): 30.5%; Activity (Plasmodium berghei [5]): 100%; Activity (Plasmodium berghei [6]): 100%; Mean survival days (Mus musculus [7]): 14 days; half-life [8]: 5.8 min; Mean survival days (Mus musculus [9]): >24 days; EC50 (Plasmodium falciparum): 2.8 nM; Activity (Plasmodium berghei [11]; 5 mg/kg): 80.6% and 46.3%; Mean survival days (Mus musculus [12]): 7.6 days; AUC (Rattus norvegicus [13]): 690 ng·h/mL; AUC (Rattus norvegicus [14]): 717 ng·h/mL; Activity (Plasmodium berghei [15]): 98.6%; Mean survival days (Mus musculus [18]): 13 days; Activity (Plasmodium berghei [21]): 82.3%; half-life [22]: 59.2 min; Mean survival days (Mus musculus [23]): 14 days; Activity (Plasmodium berghei [24]): 100%; Activity (Plasmodium berghei [26]): 100%
CN(C)c1ccc2nc3ccc(=[N+](C)C)cc-3oc2c1.[Cl-].[Cl][Zn][Cl],700,–,12.6 nM,–,–,–,–,–,17.1%,5.6 days,–
CN(C)c1ccc2nc3ccc(=[N+](C)C)cc-3oc2c1.[O-][Cl+3]([O-])([O-])[O-],–,–,–,–,–,–,–,–,45.9%,6.7 days,–
CCN(CC)c1ccc2nc3ccc(=[N+](C)C)cc-3oc2c1.[O-][Cl+3]([O-])([O-])[O-],–,–,–,–,–,–,–,–,77%,9.4 days,–
C[N+](C)=c1ccc2nc3ccc(N4CCNCC4)cc3oc-2c1.[Cl-],2300,100%,28 nM,98.1%,17 days,78.5%,17.6 days,7.4 days,54.8%,6 days,Activity (Plasmodium berghei [28]): 100%; Mean survival days (Mus musculus [29]): 16.4 days
CN1CCN(c2cc(OC(=O)C(C)(C)C)c3nc4ccc(=[N+](C)C)cc-4oc3c2)CC1.[Cl-],160,–,270 nM,–,–,–,–,–,19.9%,5.4 days,–
